Consider twelve compounds from ChEMBL document CHEMBL5053482, “Rapid Optimization of the Metabolic Stability of a Human Immunodeficiency Virus Type-1 Capsid Inhibitor Using a Multistep Computational Workflow” (J Med Chem, 2021).

Series [1] has as its system Human immunodeficiency virus 1. Put plainly: Antiviral activity against HIV1 NL4-3 Env-deficient pseudotype virus infected in human U87.CD4.CCR5.CXCR4 cells assessed by reduction in viral infection in early stage measured after 48 hrs by luciferase activity based single-round infection assay. Type of series: functional, organism-based. To be noted: for IC50: u87.cd4.ccr5.cxcr4; for pIC50: Human immunodeficiency virus 1, NL4-3, U87.CD4.CCR5.CXCR4, 48 h, read-out: IC50.

Series [2] can be described thus: Cytotoxicity against in human U87.CD4.CCR5.CXCR4 cells assessed as reduction in cell viability measured after 48 hrs by CCK8 assay. It is filed as cell-based. Conditions: u87.cd4.ccr5.cxcr4, 48 h. The essentials: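 U87 cells stably expressing CD4/CCR5 or CD4/CXCR4 were grown in a humidified 5% CO2 atmosphere at 37°C and seeded at 1.2 × 10^4 cells/well 24 h before treatment. Cells were exposed to compound (1mM-0.3μM) or DMSO for 48 h at 37°C, then to CCK-8 for 4 h at 37°C, and absorbance was read at 450 nm. Controls were untreated cells and 0.1% SDS-treated cells.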

The test system of series [3] is Human immunodeficiency virus 1. As to the kind of experiment: Binding affinity to C-terminal His-tagged HIV1 NL4-3 capsid protein K70A mutant expressed in Escherichia coli BL21 codon plus (DE3)RIL.
For series [4], the system named is Human immunodeficiency virus 1. Put plainly: Binding affinity to C-terminal His-tagged HIV1 NL4-3 capsid protein M66A mutant expressed in Escherichia coli BL21 codon plus (DE3)RIL.
For series [5], the system named is Human immunodeficiency virus 1. Put plainly: Binding affinity to C-terminal His-tagged HIV1 NL4-3 capsid protein N57A mutant expressed in Escherichia coli BL21 codon plus (DE3)RIL.
A short description of series [6]: Therapeutic index, ratio of CC50 for cytotoxicity against human 87.CD4.CCR5.CXCR4 cells to IC50 for antiviral activity against HIV1 NL4-3 virus in human 87.CD4.CCR5.CXCR4 cells. It is filed as toxicity, cell-based. To be noted: read-out: TI. The essentials:
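U87.CD4.CCR5/CXCR4 cells were seeded 24 h ahead and incubated 48 h at 37°C. Antiviral arm: p24-normalised single-round luciferase pseudovirus (pNL4-3-Luc+R-E− backbone, BG505 Env), luminescence read after lysis. […] Index is CC50 divided by IC50.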

Series [7] deals with Human immunodeficiency virus 1. As to the kind of experiment: Binding affinity to hexameric C-terminal His-tagged HIV1 NL4-3 capsid protein A14C/E45C/W184A/M185A mutant expressed in Escherichia coli BL21 codon plus (DE3)RIL assessed as association rate constant by SPR analysis. The gist of the method: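 Disulfide-stabilised CA hexamers, isolated by size exclusion after stepwise βME dialysis, amine-coupled at 100 μg/mL (10mM sodium acetate pH 5.0) to GLH chip; IgG b12 reference surface. 25 °C; running buffer PBS, 3% DMSO, 0.005% polysorbate 20, pH 7.4. One-shot kinetics of 1:4 serial dilutions from 5 or 2 μM, 100 μl/min, 1 min association, up to 5 min dissociation.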
(In general: SPR reads the build-up and loss of mass on a sensor chip optically.)

Series [8] in a line: Binding affinity to hexameric C-terminal His-tagged HIV1 NL4-3 capsid protein A14C/E45C/W184A/M185A mutant expressed in Escherichia coli BL21 codon plus (DE3)RIL assessed as dissociation constant by SPR analysis. Also noted: species or system Human immunodeficiency virus 1. The gist of the method: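 SPR at 25 °C using one-shot kinetics. Disulfide-stabilized CA hexamer was assembled by βME dialysis, isolated by SEC, and amine-coupled to a GLH chip at 100 μg/mL in 10 mM sodium acetate pH 5.0. An IgG b12 surface served as reference. Compound was injected as 1:4 serial dilutions from 5 or 2 μM in PBS with 3% DMSO and 0.005% polysorbate 20, pH 7.4, at 100 μl/min. Association was 1 min and dissociation up to 5 min.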

Series [9] can be described thus: Half life in human liver microsomes. It is filed as ADME, Microsome. Background: Liver microsomes are vesicles of endoplasmic reticulum, rich in cytochrome P450 enzymes.

By CC50 is commonly meant the concentration at which the toxic effect on the cells reaches its halfway point. As a reminder, the pIC50 is the negative decadic logarithm of the IC50, by convention in mol/L. Broadly, the pKd is the negative decadic logarithm of the Kd, by convention in mol/L.

SMILES strings stand for the structures. pIC50, pKd: −log10 of the molar value. Calls of active or inactive are those of the source. No cut-off for these calls is given here.

Turning to `Cc1[nH]c2ccccc2c1CC(=O)N[C@H](Cc1ccccc1)C(=O)N(C)c1ccc2[nH]ncc2c1`, in [1], the IC50 entry is listed as “Not Active”. In series [2], the CC50 result is listed as “Not Active”.

Take `CN(C(=O)C(Cc1ccccc1)NC(=O)Cc1c[nH]c2c(N)cccc12)c1ccccc1` (racemic): the pIC50 in [1] is 7.01. Moreover, the result in series [3], in series [4] and in [5] was inactive. Also, the CC50 in [2] (read-out: CC50) came to 83.5 µM. In addition, the selectivity ratio in series [6] came out at 859. Besides, the Ka in series [7] was 5.62 10^5/M/s. The pKd in series [8] was 6.72.

As to `Cc1[nH]c2ccccc2c1CC(=O)NC(Cc1ccccc1)C(=O)N(C)c1ccccc1` (racemic), in [1], the pIC50 is 7.26. The result in series [3], in series [4] and in [5] was inactive. Moreover, in series [2] (read-out: CC50), the CC50 was determined as 36.8 µM. The Ka in series [7] was 3.07 10^5/M/s.

Take `CN(C(=O)[C@H](Cc1ccccc1)NC(=O)Cc1n[nH]c2c(N)cccc12)c1ccc2[nH]ncc2c1`: in series [1], the pIC50 is 6.55. Also, the CC50 in series [2] (read-out: CC50) worked out at 102 µM. For the same compound, the t1/2 in series [9] turned out to be 102 min. The selectivity ratio in series [6] came to 365. The Ka in series [7] was 2.86 10^5/M/s. Besides, the pKd in [8] was 6.47.

On to `CN(C(=O)[C@@H](Cc1ccccc1)NC(=O)Cc1n[nH]c2c(N)cccc12)c1ccc2[nH]ncc2c1`, for which, in series [1], the IC50 result was “Not Active”. For the same compound, the CC50 result in series [2] is “Not Active”.

On to `Cc1[nH]c2ccccc2c1CC(=O)N[C@H](Cc1ccccc1)C(=O)N(C)c1ccccc1`, for which the IC50 result in [1] is reported as “Not Active”. The CC50 entry in series [2] was “Not Active”.

In the case of `CN(C(=O)C(Cc1ccccc1)NC(=O)Cc1n[nH]c2c(N)cccc12)c1ccc2[nH]ncc2c1` (racemic), in series [1], the pIC50 is 5.62. Moreover, the outcome in [3], in series [4] and in series [5] was inactive. Further, the CC50 in series [2] (read-out: CC50) turned out to be 415 µM. Moreover, in series [6], the selectivity ratio was determined as 171. Further, the Ka in series [7] was 2.2 10^5/M/s. Further, the pKd in [8] is 6.31.

For the compound `Cc1[nH]c2ccccc2c1CC(=O)N[C@@H](Cc1ccccc1)C(=O)N(C)c1ccc2[nH]ncc2c1`, the pIC50 in [1] is 7.69. Moreover, in series [2] (read-out: CC50), the half-maximal cytotoxic concentration (CC50) turned out to be 46.9 µM. Also, in series [9], the t1/2 is given as 1 min. Moreover, the selectivity ratio in series [6] stood at 2280. Besides, the Ka in series [7] is 4.37 10^5/M/s. Further, the pKd in series [8] was 7.60.

In the case of `Cc1[nH]c2ccccc2c1CC(=O)NC(Cc1ccccc1)C(=O)N(C)c1ccc2[nH]ncc2c1` (racemic), the pIC50 in series [1] is 7.42. The result in [3], in [4] and in series [5] was inactive. The CC50 in [2] (read-out: CC50) was 76.9 µM. In [6], the selectivity ratio was determined as 2010. Besides, in series [7], the Ka was 2.75 10^5/M/s. In [8], the pKd was 7.36.

On to `CN(C(=O)[C@H](Cc1ccccc1)NC(=O)Cc1c[nH]c2c(N)cccc12)c1ccccc1`, for which the pIC50 in series [1] is 7.21. In series [2] (read-out: CC50), the CC50 was determined as 101 µM. For the same compound, the t1/2 in series [9] is 15.4 min. Moreover, the selectivity ratio in [6] is 1630. In series [7], the Ka was 4.76 10^5/M/s. Besides, the pKd in [8] was 6.86.

For the compound `CN(C(=O)[C@@H](Cc1ccccc1)NC(=O)Cc1c[nH]c2c(N)cccc12)c1ccccc1`, the IC50 entry in [1] is recorded as “Not Active”. Further, in series [2], the half-maximal cytotoxic concentration (CC50) entry is listed as “Not Active”.

Take `Cc1[nH]c2ccccc2c1CC(=O)N[C@@H](Cc1ccccc1)C(=O)N(C)c1ccccc1`: the pIC50 in [1] was 7.10. Further, the CC50 in series [2] (read-out: CC50) stood at 66.7 µM. In addition, in series [7], the Ka was 4.75 10^5/M/s.
